L major viab: Leishmania major promastigote growth inhibition, primary screen; Leishmania major promastigotes, resazurin fluorescence viability; AID 1063, 2008; actives 9% (n = 200,000); inhibition, % at 10 µM;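 further: promastigotes grown with compound for 44 hours at 28 °C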
CHOP inhibitor: inhibitors of CHOP promoter induction, primary screen, cell-based, unfolded protein response, luciferase reporter | actives 3.8% (n = 220,000) | inhibition, % at 10 µM | AID 2732, 2010 | CHO-K1 CHOP-promoter luciferase, tunicamycin-induced, 15-18 h;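 active means compounds that reduced the stress-induced luciferase reporter signal by more than about 70% of percent inhibition, limit read from the data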;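 further: 0% = tunicamycin plus vehicle and 100% = wells without tunicamycin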
Rad51 HR inh: human RAD51 strand exchange inhibitors, primary screen, biochemical, fluorescence; hRad51 DNA strand exchange, fluorescence dequenching; actives 0.085% (n = 200,000); inhibition, % at 10 µM; AID 1385, 2008; DNA repair protein RAD51 homolog 1 (Homo sapiens), Q06609;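 active means inhibition above 40% at the single screening dose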;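 further: 0% = DMSO control wells and 100% = blanks with heterologous ssDNA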
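Assay system: Human Rad51 nucleoprotein filaments preassembled on unlabelled ssDNA | Reagent: Donor/quencher-labelled 47-bp dsDNA substrate | Doses: One concentration, 10 µM final | Times: 37 °C 15-min filament assembly, 30-min compound preincubation, 15-min exchange | Technique: Fluorescein emission 520 nm, excitation 485 nm | Benchmarks: Plate control and blank wells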
PKD1 inh: inhibitors of human PKD1 kinase, biochemical, fluorescence polarization; actives 0.056% (n = 200,000); Serine/threonine-protein kinase D1 (Homo sapiens), Q15139; inhibition, % (test concentration not listed); PKD1 kinase fluorescence polarization assay
Arbovirus anti: antivirals against arbovirus infection, primary screen, cell-based, full library, 10K replicate subset. AID 1251, 2008. arbovirus infection cell-based antiviral screen. actives 0.37% (n = 200,000). inhibition, % at 10 µM; in the data active means inhibition above about 30%
Wee1 degr inh: Wee1 degradation inhibitors, primary screen, cell-based, HeLa, Wee1K328M-luciferase, luminescence. Wee1-like protein kinase (Homo sapiens), P30291. HeLa Luc-Wee1K328M stability; 100% = proteasome inhibitor MG132 effect. reporter increase, % at 5 µM. actives 1.2% (n = 220,000). AID 1321, 2008;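 active means activation above the mean of all tested compounds plus 3 SD, set per screening run, cut at about 8.8% in these data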;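 further: cells exposed to compound for 20 h before luminescence read; 0% = DMSO alone and 100% = MG132 at 30 µM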
Target sequence (P30291 whole entry K328M): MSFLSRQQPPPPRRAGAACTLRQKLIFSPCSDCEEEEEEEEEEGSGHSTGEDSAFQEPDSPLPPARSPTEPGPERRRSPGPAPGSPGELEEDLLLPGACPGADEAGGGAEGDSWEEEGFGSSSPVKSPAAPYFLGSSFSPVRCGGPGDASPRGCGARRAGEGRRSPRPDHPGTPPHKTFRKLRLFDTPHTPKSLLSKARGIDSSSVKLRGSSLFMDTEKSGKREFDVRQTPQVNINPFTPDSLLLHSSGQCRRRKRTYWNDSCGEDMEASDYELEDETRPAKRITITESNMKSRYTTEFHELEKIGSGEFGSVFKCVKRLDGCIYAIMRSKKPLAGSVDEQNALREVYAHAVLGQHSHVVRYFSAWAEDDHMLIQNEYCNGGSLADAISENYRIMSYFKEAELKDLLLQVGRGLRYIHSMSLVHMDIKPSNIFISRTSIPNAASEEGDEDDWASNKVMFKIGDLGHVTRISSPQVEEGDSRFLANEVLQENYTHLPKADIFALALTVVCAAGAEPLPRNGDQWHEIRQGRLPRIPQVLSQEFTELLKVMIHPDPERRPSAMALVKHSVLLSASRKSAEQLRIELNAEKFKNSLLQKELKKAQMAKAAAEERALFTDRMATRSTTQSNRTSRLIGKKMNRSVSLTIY
* marks the source's active call; other numbers are inactive results; . = not tested or not shown. Shown are actives, neighbours in structure and some others; about 12% of the full set was active somewhere. Unless noted, no stated cut-off is given here; in the data, active means inhibition above about 50%; inactive means the rest.

SMILES | L major viab | CHOP inhibitor | Rad51 HR inh | PKD1 inh | Arbovirus anti | Wee1 degr inh
CCC(Oc1ccccc1)C(=O)NCCOC (stereo unspecified) | 50 | 9 | 2 | -9 | 5 | 3
O=C(O)C(Cc1cn[nH]n1)=NO | . | 8 | 8 | . | . | -3
CCOC(=O)CC(=O)CSc1ccc2nnc(-c3ccc(F)cc3)n2n1 | 5 | . | . | -26 | -3 | -1
COc1ccc2[nH]c(=O)c(CN(CCN3CCCC3)C(=O)Nc3ccccc3Cl)cc2c1 | . | 3 | -2 | . | 6 | .
CC(c1ccccc1)C(Cc1nc2ccccc2[nH]1)c1nc2ccccc2[nH]1 (stereo unspecified) | 95* | 36 | 3 | 2 | 24 | 3
O=c1oc(/C=C/c2ccccc2)nc2sc3c(c12)CCC3 | -4 | 8 | -4 | -4 | 66* | 2
COc1ccc(CC(=O)N2CCc3ccccc32)cc1 | -8 | -15 | 16 | -10 | 3 | 1
Cc1ccc2c(c1)c1c(n2CC(O)Cn2nc(C)c(Br)c2C)C(=O)CCC1 (stereo unspecified) | 2 | 72* | -6 | 3 | -10 | -2
O=c1cnn([C@@H]2O[C@H](CO)[C@@H](O)[C@H]2O)c(=O)[nH]1 | -5 | 0 | -13 | -5 | 78* | 2
O=C1c2ccccc2C(=O)c2c(NCCCN(CCO)CCO)cccc21 | 100* | -3 | 38 | 7 | -24 | 5
COc1ccc(CN(C(=O)c2oc3ccccc3c2C)C2CCS(=O)(=O)C2)cc1 (stereo unspecified) | 54* | -10 | 0 | -1 | 8 | -2
CCS(=O)(=O)N1CCN(c2ccc([N+](=O)[O-])c(NC(C)c3ccccc3)c2)CC1 (stereo unspecified) | 1 | 30 | 8 | -13 | -5 | 2
COC(=O)c1cc2nc(-c3ccc(OC)cc3)cc(C(F)(F)F)n2n1 | -3 | 70* | -5 | 4 | 0 | -3
COc1ccc(C(=O)c2coc(-c3ccccc3C(=O)O)c2C(=O)O)cc1 | -2 | -1 | -12 | -2 | 2 | -2
Cc1ccc(CNC(=O)CNS(=O)(=O)c2ccc3nc(C)sc3c2)cc1 | -1 | 43 | . | -8 | -1 | 0
Cc1nn(-c2ccccc2)c(C)c1/C=N/NC(=O)c1cc(C(C)(C)C)[nH]n1 | 8 | 4 | 3 | -1 | 1 | 1
COc1ccc(C2Nc3ccccc3C(=O)N2C2CCCCC2)cc1 (stereo unspecified) | 9 | -22 | -5 | 4 | -4 | -1
Cc1ccc(S(=O)(=O)N2CCCCC2)cc1C(=O)Nc1ccc(S(=O)(=O)Nc2ncccn2)cc1 | . | -5 | -11 | . | . | 1
COc1ccc2c(c1)cc(C)c1nnc(SCC(=O)N(C)c3nc(-c4ccccc4)cs3)n12 | 0 | 94* | -6 | -14 | 4 | -1
CC1CC(C)(C)Nc2ccc(OC(=O)c3ccco3)cc21 (stereo unspecified) | 98* | 38 | -4 | 2 | -27 | -3
CCc1c(C)c(C#N)c2nc3ccccc3n2c1NCc1ccccn1 | 26 | -11 | -25 | -2 | -3 | -4
CCN1CCN(Cc2c(O)ccc3c2O/C(=C\C=C\c2ccccc2)C3=O)CC1 | 96* | -53 | -142 | -3 | 26 | 1
Cn1cccc1C(=O)NC(=O)COC(=O)c1cc(S(=O)(=O)N2CCCCC2)ccc1Cl | -14 | 0 | -25 | 91* | 6 | -2
O=C(NCCN1CCOCC1)c1cnn2c(-c3ccccc3)cc(-c3ccccc3)nc12 | 99* | 16 | 2 | 9 | -35 | -3
CCOc1ccc(OCc2ccc(C(=O)N/N=C(\C)c3ccccn3)cc2)cc1 | 19 | 53 | 11 | 2 | -15 | 9.6*
SMILES | L major viab | CHOP inhibitor | Rad51 HR inh | PKD1 inh | Arbovirus anti | Wee1 degr inh
COC(=O)c1ccccc1NC(=O)c1cnn2cccnc12 | -3 | -5 | 5 | -3 | -4 | -2
CCC(NC(=O)Nc1cc(C)on1)(C(F)(F)F)C(F)(F)F | . | 12 | -3 | . | . | 3
CCOC(=O)N1CCN(C(=O)/C(=C\c2ccc(SC)cc2)NC(=O)c2ccccc2)CC1 | . | -15 | . | . | . | -1
Cn1c2c(c(=O)n(C)c1=O)C(C(F)(F)F)(C(F)(F)F)N=C(CCC1CCCCC1)N2 | 90* | 60 | -16 | -6 | -21 | 4
CN(C)c1nc(N)nc(CSc2nc3c(c(=O)n(C)c(=O)n3C)n2Cc2ccccc2F)n1 | 4 | 72* | 9 | 0 | 3 | -1
CN(C)CCCNS(=O)(=O)c1ccc(N2CCC(c3ccc(Cl)cc3)=N2)cc1 | 100* | . | 3 | -2 | -50 | 0
CCc1ccc(-c2nnn(CCC#N)n2)cc1 | -9 | 0 | 9 | -5 | 8 | -3
Cc1ccc(/C=N/NC(=O)C(O)c2ccccc2)o1 (stereo unspecified) | . | -1 | 0 | . | . | -3
CCN(CCC(=O)Nc1ccc(Br)c(C)c1)Cc1ccccc1 | 92* | 15 | -1 | -2 | -1 | 7
Cc1ccc(NCc2nnc(SCC(=O)N3CCCc4ccccc43)o2)c(C)c1 | 7 | 75* | 3 | 0 | -5 | 1
CCCCNC(=S)Nc1cccc2cnccc12 | 0 | 10 | -4 | -4 | -11 | -3
COC(=O)[C@@H]1C[C@H]2CC[C@H](O)C[C@H]2N1Cc1ccc(C)s1 | . | 10 | -2 | . | . | .
CC(C)(C)c1ccc(C(=O)Nc2sc3c(c2C(=O)O)CCC3)cc1 | 0 | 35 | 13 | -3 | 32* | -2
CCOC(=O)c1cnc2c(-c3ccccc3)c(C)nn2c1N | -4 | 32 | -1 | -9 | -4 | -1
CCCCn1c(/N=C/c2ccccc2NS(=O)(=O)c2ccc(C)cc2)nc2ccccc21 | 77* | 21 | -3 | 3 | 8 | 1
CCOC(=O)c1cnc2c(C)cccc2c1NCc1ccco1 | 56* | 48 | . | -2 | 27 | 2
Brc1ccc(N=Nc2ccc3ccccc3n2)cc1 | . | 91* | 16 | . | . | -4

High-throughput results from PubChem BioAssay.
